The nature of series [1]: folding enthalpy; higher = less favourable; fluorescence melt of hairpins on a sequencing array, two-state fit. Particulars: sodium 0.088 M. The essentials:
(§1)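 On a sequenced MiSeq flow cell, library hairpins with annealed Cy3 and quencher oligos were imaged for Cy3 fluorescence in 2.5 °C steps up to 60 °C, in 50 mM Na-HEPES pH 8.0, 25 mM NaCl. Normalisation used pre-quench Cy3 and control constructs. Bootstrapped two-state fits gave melting temperature and folding enthalpy, combined by inverse variance across four replicates and with fitted temperatures raised by 9.35 °C to match UV melts.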

The nature of series [2]: melting temperature; fluorescence melt of hairpins on a sequencing array, two-state fit, raised by 9.35 °C to match UV melts. Particulars: sodium 0.088 M. The gist of the method: as §1

In the case of GGCAGGGGAAACCCTGTC (.(((((....))))).), in series [1], the folding enthalpy is -29.9 kcal/mol. Also, the Tm in series [2] was 55.9 °C.
Take GGCAGTCCGAAAGGAGCC (((..(((....)))))): in series [1], the folding enthalpy was -22.1 kcal/mol. Further, the Tm in series [2] was determined as 47.4 °C.
For the sequence GGCAGTGGAAACATTGCC ((((.((....)).)))), the folding enthalpy in series [1] is -41.3 kcal/mol. Further, the Tm in series [2] was 52.2 °C.
On the same counts, the results for GGCAGTGGAAACGTTGCC ((((..(....)..)))) are -28.9 kcal/mol and 49.1 °C.
The like results for GGCATACGAAAGTAGGCC (((.(((....))).))) were, in that order, -47.1 kcal/mol and 63.4 °C.
The like results for GGCATAGCGAAAGCTGCC (((..(((....)))))) were, in that order, -31.4 kcal/mol and 59.2 °C.
With GGCATAGGAAACTATGCC (((((((....))))))), the folding enthalpy in series [1] is -39.5 kcal/mol. The Tm in series [2] worked out at 64.9 °C.
On the same counts, the results for GGCATCCGAAAGGAGCC (((.(((....)))))) are -42.6 kcal/mol and 55.6 °C.
The like results for GGCATCGAAAGATAAGCC ((((((....)))..))) were, in that order, -27.9 kcal/mol and 44.7 °C.
The like results for GGCATCGAAAGATACGCC ((((((....)))..))) were, in that order, -24.3 kcal/mol and 42.3 °C.
Turning to GGCATCGAAAGATCAGCC ((((((....)))..))), the folding enthalpy in series [1] was -25 kcal/mol. The Tm in series [2] is 39.2 °C.
On the same counts, the results for GGCATCGAAAGATCCGCC ((((((....)))..))) are -19.2 kcal/mol and 49.3 °C.
On to GGCATCGAAAGATGGCC ((((((....))).))), for which the folding enthalpy in series [1] is -20.1 kcal/mol. Further, the Tm in series [2] was 58.4 °C.
GGCATCGAAAGATTAGCC ((((((....)))..))): the folding enthalpy in series [1] is -28.2 kcal/mol. Besides, the Tm in series [2] worked out at 43.7 °C.
For the sequence GGCATCGGAAACGATACC ((.((((....)))).)), in series [1], the folding enthalpy was -27.1 kcal/mol. The Tm in series [2] turned out to be 45.6 °C.
Take GGCATCGGAAACGATGTC (.(((((....))))).): the folding enthalpy in series [1] is -42.1 kcal/mol. For the same sequence, the Tm in series [2] is 55.9 °C.
On the same counts, the results for GGCATCGGAAACGGTGTC (.((.((....)).)).) are -25.7 kcal/mol and 44.8 °C.
The like results for GGCATGGGAAACCATACC ((.((((....)))).)) were, in that order, -26.2 kcal/mol and 41 °C.
Regarding GGCATTCGAAAGAAAGCC (((.(((....))).))), in series [1], the folding enthalpy was -40.4 kcal/mol. The Tm in series [2] was determined as 50.5 °C.
The like results for GGCATTCGAAAGAAGGCC (((.(((....))).))) were, in that order, -41.7 kcal/mol and 60.4 °C.
As to GGCCAAACGAAAGTTGCC (((..(((....)))))), in series [1], the folding enthalpy is -22.6 kcal/mol. The Tm in series [2] stood at 44 °C.
On the same counts, the results for GGCCAAGGAAACCTGGCC (((((.(....).))))) are -42.3 kcal/mol and 57.3 °C.
As to GGCCACCCGAAAGGGGCC (((..(((....)))))), the folding enthalpy in series [1] was -23.2 kcal/mol. Besides, the Tm in series [2] is 61.3 °C.
On the same counts, the results for GGCCACGAAAGTGGCGCC ((((((....)))..))) are -7.19 kcal/mol and 65.5 °C.
The like results for GGCCACGAAAGTGTGCC ((((((....))).))) were, in that order, -25.9 kcal/mol and 64 °C.
The like results for GGCCACGCGAAAGCGGCC (((..(((....)))))) were, in that order, -19 kcal/mol and 62.5 °C.
Turning to GGCCAGCGAAAGCTGCC (((.(((....)))))), the folding enthalpy in series [1] is -16 kcal/mol. The Tm in series [2] stood at 60 °C.
On the same counts, the results for GGCCAGCGAAAGCTTGCC (((.(((....))).))) are -50.7 kcal/mol and 55.5 °C.
On the same counts, the results for GGCCAGGCGAAAGCCGCC (((..(((....)))))) are -13.9 kcal/mol and 58.4 °C.
On the same counts, the results for GGCCAGGGAAACCCGGCC ((((.((....)).)))) are -40.9 kcal/mol and 62.1 °C.
With GGCCATCGAAAGATCGCC (((.(((....))).))), the folding enthalpy in series [1] was -33.6 kcal/mol. For the same sequence, in series [2], the Tm stood at 46.8 °C.
In the case of GGCCATGGAAACATAGCC (((.(((....))).))), the folding enthalpy in series [1] was -31.5 kcal/mol. Further, in series [2], the Tm turned out to be 40.8 °C.
The like results for GGCCATGGAAACATGGTC (.(((((....))))).) were, in that order, -36.2 kcal/mol and 54.9 °C.
As to GGCCCAGGAAACCGAGCC (((.(.(....).).))), the folding enthalpy in series [1] is -15.7 kcal/mol. For the same sequence, the Tm in series [2] is 36.9 °C.
On the same counts, the results for GGCCCAGGAAACTGAGCC (((.(((....))).))) are -32.4 kcal/mol and 49 °C.
On the same counts, the results for GGCCCCGAAAGGGAAGCC ((((((....)))..))) are -28.2 kcal/mol and 55.4 °C.
